Source: PubChem BioAssay
OX1R antag-1 – blocks the human orexin 1 receptor; O43613; actives 1.8% (n = 330,000); OX1R-expressing cells, FRET antagonist read-out; inhibition, % at 6.6 µM; AID 485270; in the data active = inhibition mostly above about 38%, no sharp cut-off; inactive = mostly below about 40%;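 also: 0% = agonist challenge alone and 100% = reference antagonist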
Target sequence (O43613 whole entry, looked up): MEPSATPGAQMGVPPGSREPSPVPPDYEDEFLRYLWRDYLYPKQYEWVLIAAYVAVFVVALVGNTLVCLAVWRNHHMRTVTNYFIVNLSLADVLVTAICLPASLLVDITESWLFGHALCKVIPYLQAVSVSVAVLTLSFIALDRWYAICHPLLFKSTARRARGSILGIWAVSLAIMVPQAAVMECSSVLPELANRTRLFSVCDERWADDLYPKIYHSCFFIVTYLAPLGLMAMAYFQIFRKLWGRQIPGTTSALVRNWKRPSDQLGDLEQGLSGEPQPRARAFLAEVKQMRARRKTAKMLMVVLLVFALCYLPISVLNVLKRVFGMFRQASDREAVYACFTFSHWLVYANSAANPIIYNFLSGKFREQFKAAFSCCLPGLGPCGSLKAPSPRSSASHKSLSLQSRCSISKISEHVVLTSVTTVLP
CHO parental Ca – signal in parental CHO cells, OX1R antagonist counter-screen. parental CHO-K1, ATP-induced calcium, Fluo-8 fluorescence. inhibition, % at 5.6 µM. actives 0.63% (n = 330,000). AID 463079;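 active = inhibition above that plate's mean sample inhibition plus 3 SD, cut at about 26% in these data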;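 also: 0% = ATP-challenged DMSO wells and 100% = DMSO wells without ATP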
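material = parental CHO cells | also added = ATP as calcium-mobilizing challenge | dosing = single point at 5.6 µM | detection = intracellular calcium via Fluo-8 no-wash fluorescent dye | read-out = % inhibition | benchmarks = low control ATP plus DMSO, high control DMSO only | repeats = one well per compound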
TAAR1 antag – human TAAR1 antagonism; Q96RJ0; CHO RD-HGA16 TAAR1, Fluo-8 calcium fluorescence, antagonist; inhibition, % at 3 µM; actives 1.5% (n = 360,000); AID 624466;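 active = inhibition above a per-plate cutoff, the mean inhibition of test compounds on that plate plus 3 SD, cut at about 49% in these data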;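 also: 0% = DMSO plus EC80 beta-PEA response and 100% = DMSO alone without agonist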
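Assay system: RD-HGA16 CHO cells with stable hTAAR1 and Gα16 / Reagent: EC80 β-phenethylamine stimulus / Doses: 3 µM, single point / Timing: dye loading 75 min at 37 °C, then 30 min room temperature / Measured by: Fluo-8 intracellular calcium dye fluorescence, real-time kinetic reads / Controls: vehicle wells and EC80 agonist wells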
TAAR1 agonist – agonists of human TAAR1. Q96RJ0. AID 624467. actives 0.99% (n = 360,000). activation, % at 3 µM. CHO RD-HGA16 TAAR1, Fluo-8 calcium fluorescence; vehicle wells 0%, saturating PEA agonist 100%;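 active = activation above the mean activation of all test compounds in the run plus 3 SD, cut at about 38% in these data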
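Test system: RD-HGA16 (CHO) cells co-expressing Gα16 and hTAAR1 / Benchmarks: DMSO vehicle as 0%, PEA at EC100 as 100% / Repeats: no replicates (n 1) / Measure: % activation from peak over basal fluorescence ratio, DMSO-to-PEA scaled / Timing: 17-24 h plating, Fluo-8 75 min 37 °C, 30 min RT / Technique: kinetic Fluo-8 calcium fluorescence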
OX1R antag-2 – blocks the human orexin 1 receptor; actives 0.43% (n = 330,000); CHO/OX1R cells, Fluo-8 calcium fluorescence, orexin A; O43613; inhibition, % at 5 µM;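 active = inhibition above its plate's threshold, mean inhibition of all tested compounds on the plate plus 3 SD, cut at about 37% in these data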;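 also: 0% = orexin A challenge wells and 100% = SB-334867-A antagonist wells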
* marks the source's active call; other numbers are inactive results; . = not tested or not shown. Hits are enriched below; roughly 3.9% of the tested compounds scored in any of these assays.

SMILES | OX1R antag-1 | CHO parental Ca | TAAR1 antag | TAAR1 agonist | OX1R antag-2
C/C(=N\Nc1ccc([N+](=O)[O-])cc1)c1ccc(N2CCOCC2)cc1 | 4 | 3 | 42 | 11 | -8
O=C(CNC(=O)c1ccccc1)NCC(=O)OCC(=O)c1ccc([N+](=O)[O-])cc1 | 54* | -4 | 13 | 5 | -5
COc1cc(/C=C2\SC(=S)N(CCC(=O)Nc3ccccn3)C2=O)cc(OC)c1OC | 10 | -25 | 44 | 13 | -37
Cc1ccc(S(=O)(=O)N2CCCc3ccccc32)cc1C | 5 | 30* | 23 | 3 | -16
COCCN1C(=O)CCC1(C)C(=O)Nc1ccc2c(c1)OCCO2 (centres undefined) | . | . | -27 | 7 | .
Cc1cccc(Cn2cc(SCC(=O)Nc3nccs3)c3ccccc32)c1 | 34* | -17 | 9 | -2 | -20
COc1ccc(CNC(=O)c2oc3ccc(S(=O)(=O)N4CCOCC4)cc3c2C)cc1 | 4 | -12 | 51* | 29 | -6
O=C(Nc1ccccc1F)C1CCCN1S(=O)(=O)c1ccc(Cl)cc1 (centres undefined) | 46* | -17 | -17 | -1 | 27
C=CCNc1cccc2c1S(=O)(=O)N[C@@H](CC(C)C)CO2 | . | . | -7 | -1 | .
COc1ccc(S(=O)(=O)N2CCOCC2)cc1N=Nc1sc(N)nc1-c1ccccc1 | 33 | -4 | 54* | 12 | -3
O=S(=O)(NCC1CCCO1)c1ccc(-c2ccc(Cl)cc2)cc1 (centres undefined) | 24 | 36* | 14 | 4 | 20
COc1cc(/C=C2\SC(=O)NC2=O)ccc1Oc1cnccn1 | 21 | 8 | -9 | -1 | 9
Cc1ccc(S(=O)(=O)N2CCCC2C(=O)Nc2nc3ccccc3s2)cc1 (centres undefined) | 74* | -23 | . | . | 1
Cn1c(NCCc2ccncc2)nc2cc(-c3ccsc3)sc2c1=O | . | . | -12 | 2 | .
CCOc1cc(C)c(S(=O)(=O)Nc2ccc3cn[nH]c3c2)cc1C | 13 | 48* | . | . | 8
O=C(O)c1ccc(/C=N\Nc2ccc(S(=O)(=O)N3CCOCC3)cc2[N+](=O)[O-])cc1 | 8 | -11 | -20 | 0 | -7
O=C(NC(Nc1nc2ccc([N+](=O)[O-])cc2s1)(C(F)(F)F)C(F)(F)F)c1cccnc1 | 59* | 6 | -32 | 17 | -2
Cn1nc(C(C)(C)C)cc1C(=O)N1CCCCC1c1cc(C(=O)NCc2cccnc2)no1 (centres undefined) | . | . | -7 | 1 | .
O=C(CN1CCOCC1)N1CCN(c2ccc([N+](=O)[O-])cc2)CC1 | 75* | -3 | 7 | 5 | -4
CCN1/C(=C/C=C/C=C/c2sc3ccccc3[n+]2CC)Sc2ccccc21 | 38 | 61* | . | . | 52*
Cc1ccc2nc(CSc3nc(C)cc(C)c3C#N)[nH]c2c1 | 41* | -10 | 19 | 5 | -28
Cc1ccc(S(=O)(=O)Oc2ccccc2/C=C2/SC(=O)NC2=O)cc1 | 38* | 2 | 14 | 6 | -18
C=C(C)CN1CCN(c2ccc(N3C(=O)CCCC3=O)cc2[N+](=O)[O-])CC1 | 16 | 1 | -1 | 0 | -16
Cc1cccc(C)c1NC(=O)C1(C)CN(S(C)(=O)=O)CC(=O)N1Cc1ccc2c(c1)OCO2 (centres undefined) | . | . | -6 | 1 | .
COc1cc2c(cc1NC(=O)C(c1ccccc1)c1ccccc1)CCCC2 | 21 | 32* | 16 | 10 | 36
SMILES | OX1R antag-1 | CHO parental Ca | TAAR1 antag | TAAR1 agonist | OX1R antag-2
O=C(O)c1cccc(-c2ccc(/C=N/NC(=O)c3cccnc3)o2)c1 | 37 | -1 | -4 | -1 | -8
CC(C)CC(=O)Nc1nnc(S(=O)(=O)N(C)Cc2ccco2)s1 | 13 | -16 | . | . | -15
CCCCCCN1C[C@H](O)[C@@H](n2cc(C3CC3)nn2)C[C@@H]1c1ccccc1 | . | . | -1 | 2 | .
COc1ccc2c(c1)C(=NN)c1cc(OC)ccc1-2 | 55* | -14 | -13 | 9 | -4
Cc1nc(NC(=O)c2cccnc2Cl)sc1C | 5 | 3 | -11 | 1 | -1
COC(=O)C1=C(C)N(Cc2cccc(C(F)(F)F)c2)C(=NCc2cc(OC)c(OC)c(OC)c2)NC1c1cccc(F)c1 (centres undefined) | . | . | 29 | 31 | .
O=C(CSc1nnc(-c2c[nH]c3ccccc23)o1)N(Cc1ccccc1)c1ccc(F)cc1 | 52* | 17 | . | . | 14
C=CCN(C(=O)CN1CCCCC1)c1nc(-c2ccccc2)cs1 | 15 | -17 | -11 | -3 | -25
COc1ccc(NC(=O)c2cc(C3CCCCN3C(=O)CCCc3ccccc3)on2)c(C)c1 (centres undefined) | . | . | 4 | 7 | .
CC(C)C1C(=O)N(Cc2cn(CCC3OCCO3)nn2)CCS(=O)(=O)N1Cc1ccc(-c2ccc(F)cc2Cl)cc1 (centres undefined) | . | . | -23 | 2 | .
O=C(CNC(=O)c1nc[nH]c1C(=O)N1CCNCC1)OCc1ccccc1 | 16 | 1 | 14 | 0 | -4
O=C1C=C(Nc2ccccc2O)c2ccccc2C1=O | 58* | -9 | -7 | 2 | -3
O=C(O)c1cccc(NC(=S)N/N=C/c2ccccc2OCc2cccc(Br)c2)c1 | . | . | -12 | -1 | .
Cn1c(N)c(C(=O)COC(=O)c2ccccc2C(=O)c2ccc(Cl)c([N+](=O)[O-])c2)c(=O)n(C)c1=O | 36* | -2 | . | . | 12
O=C(N/N=C/c1ccco1)c1cc(C2CC2)[nH]n1 | 2 | -10 | 13 | 0 | 5
COc1ccc(C)cc1NC(=O)CSc1nc2scc(C)c2c(=O)[nH]1 | 71* | 2 | -46 | 1 | -6
COc1ccc(C(C)(NC(C)=O)c2nc(-c3cccc4cccnc34)cs2)cc1 (centres undefined) | . | . | 6 | -1 | .
CCOC(=O)c1cc2c(=O)n3cccc(C)c3nc2n(Cc2ccco2)c1=NC(=O)c1cccnc1 | . | . | 39 | 14 | .
CC1CCN(CCCNC(=O)c2coc3nc4ccccc4nc23)CC1 | 46 | -13 | 5 | 11 | -14
CCn1c(SCC(=O)NC2CCCc3ccccc32)nnc1-c1cccs1 (centres undefined) | 70* | -15 | -11 | 5 | 3
CC1(C(=O)NCc2ccc(C(F)(F)F)cc2)CCN1Cc1ccccc1OC(F)F (centres undefined) | . | . | 56* | 10 | .
COc1cc(OC)nc(Nc2nc(C(N)Cc3ccc(Cl)cc3)cs2)n1 (centres undefined) | . | . | 37 | 47* | .
